RGS4 act: RGS4 potentiators or activators, primary screen, cell-based, HEK293 M3R inducible RGS4, calcium flux. carbachol calcium flux Fluo4; active compounds read low. B-score at 10 µM. 310,000 tested, 0.92% active;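 active = B-score of the integrated calcium signal more than 4 SD below the library mean, with starting fluorescence not abnormally high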;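 also: negative B-score means reduced calcium response which marks RGS4 activation or potentiation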
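Test system: HEK293 cells with stable M3R and inducible RGS4; also added: carbachol at ECmax as muscarinic agonist stimulus; schedule: dye loading 30 min 37 °C, buffer rest 30 min RT; technique: kinetic calcium fluorescence imaging with Fluo4-AM dye, 2 µM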
MrgX1 antagonist: antagonists of human MrgX1 receptor, primary screen, HEK293 cells, Fluo-4 calcium flux | B-score at 10 µM | BAM8-22 antagonism; active compounds read low | 310,000 tested, 1.3% active | Mas-related G-protein coupled receptor member X1 (Homo sapiens), Q96LB2;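 active = calcium-response B-score plate-corrected more than 3 library SD below zero, starting fluorescence within 5 deviations, no agonist response on first addition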;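 also: peak minus trough fluorescence over baseline after final BAM8-22 challenge near maximal dose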
Target sequence (Q96LB2 whole entry, looked up): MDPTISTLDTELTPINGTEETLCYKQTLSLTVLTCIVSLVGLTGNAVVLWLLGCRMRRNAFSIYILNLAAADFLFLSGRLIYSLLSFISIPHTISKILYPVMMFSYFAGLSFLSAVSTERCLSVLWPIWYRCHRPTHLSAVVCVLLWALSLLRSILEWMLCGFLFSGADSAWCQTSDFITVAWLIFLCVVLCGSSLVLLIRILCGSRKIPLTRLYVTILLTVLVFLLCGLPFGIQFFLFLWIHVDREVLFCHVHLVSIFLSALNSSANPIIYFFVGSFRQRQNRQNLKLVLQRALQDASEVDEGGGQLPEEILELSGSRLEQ
MrgX1 allo act: positive allosteric modulators of MrgX1, primary screen, HEK293 cells, Fluo-4 calcium flux | FDSS; active compounds read high | AID 588675, 2011 | 310,000 tested, 0.63% active | B-score at 10 µM | Mas-related G-protein coupled receptor member X1 (Homo sapiens), Q96LB2;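 active = plate-corrected calcium response at least 3 library SD above typical, normal starting fluorescence, not activating the receptor alone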;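 also: compound read alongside a low EC10 to EC30 dose of BAM8-22 agonist; peak minus trough fluorescence over baseline measured at the second addition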
RGS4 block: RGS4 inhibitors, primary screen, cell-based, HEK293 M3R inducible RGS4, calcium flux | Regulator of G-protein signaling 4 (Homo sapiens), P49798 | Fluo-4 calcium flux; active compounds read high; triggered by carbachol at its EC20 | B-score at 10 µM | 310,000 tested, 0.45% active;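 active = B-score, a plate-corrected calcium signal, over three deviations above library mean, with baseline fluorescence within five deviations of library mean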;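 also: RGS4 expression induced by doxycycline in cells with stable M3 receptor; B-score is computed from the integrated fluorescence ratio over baseline after carbachol; higher B-score means a larger calcium signal and so more RGS4 inhibition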
Target sequence (P49798 whole entry, looked up): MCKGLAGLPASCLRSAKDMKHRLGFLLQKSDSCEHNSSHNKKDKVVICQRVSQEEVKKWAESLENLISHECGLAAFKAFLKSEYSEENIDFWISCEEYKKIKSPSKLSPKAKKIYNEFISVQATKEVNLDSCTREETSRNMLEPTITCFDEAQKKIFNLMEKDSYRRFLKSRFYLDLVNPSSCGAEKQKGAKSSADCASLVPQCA
MrgX1 ag: agonists of human MrgX1 receptor, primary screen, HEK293 cells, Fluo-4 calcium flux; Fluo-4 calcium fluorescence, agonist mode; active compounds read high; 310,000 tested, 0.44% active; AID 588627, 2011; B-score at 10 µM; Mas-related G-protein coupled receptor member X1 (Homo sapiens), Q96LB2;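 active = calcium response B-score plate-corrected fluorescence ratio at least 3 library SD, with starting fluorescence B-score inside 5 SD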
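times = overnight plating, then 30 min 37 °C plus 30 min room-temperature dye loading | assay system = stable human MrgX1 HEK293 cell line | input = fifteen thousand cells per well | signal = kinetic calcium dye fluorescence, Fluo-4 NW | dosing = compound delivered in addition one of three | read-out = B-scored fluorescence response ratio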
RGS4 block valid: enhanced carbachol calcium response, M3R/RGS4 cells, RGS4 inhibitor project, cell-based, validation screen, HEK293 M3R/RGS4, calcium flux; shares compounds with RGS4 block; carbachol calcium Fluo-4 fluorescence; carbachol added at its EC20; 0 = buffer wells, 100 = carbachol control; calcium response, % at 10 µM; 1,700 tested, 65% active; AID 492999, 2010;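 active = duplicate-averaged calcium response above the buffer-only control mean plus 5 SD of those controls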;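 also: integrated fluorescence ratio F max minus min over baseline F0; higher response in RGS4-induced cells means RGS4 inhibition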
RGS4 uninduced: carbachol calcium response in non-induced M3R cells, confirmation, counter-screen for RGS4 inhibitor project, cell-based, HEK293 M3R. shares compounds with RGS4 block. activity (percent), % at 10 µM. carbachol calcium Fluo-4; submaximal (EC20) carbachol stimulus; buffer wells 0%, carbachol control wells 100%. 1,900 tested, 20% active. AID 493000, 2010; call rule not given here;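 also: RGS4 induction absent so cells express M3R without RGS4; higher means more calcium signal and flags a non-specific hit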
RGS4 inh ctr2: signal in non-induced cells without carbachol, RGS4 inhibitor counter-screen; shares compounds with RGS4 block; HEK293 M3R/RGS4 non-induced, Fluo-4 calcium, no carbachol; normalised: buffer wells 0%, carbachol wells 100%; calcium response (agonist-mode artifact), % at 10 µM; 1,900 tested, 22% active; AID 493001;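 active = duplicate-averaged calcium rise in uninduced cells above buffer wells' mean plus 5 SD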
Large screens that a line does not name were inactive (follow-up assays come after a bar, where shown). Sampled rows, rich in hits. Any-hit rate of the full collection: about 3.5%.

Cc1cc2occ(CC(=O)N(C)CC(=O)Nc3cccc(F)c3)c2cc1C	none
O=C1CCCC2=C1C(c1ccc(Cl)cc1)n1c(s/c(=C\c3ccc4ccncc4c3)c1=O)=N2 (configuration not stated)	RGS4 block 13.6 | RGS4 block valid 42.0% | RGS4 uninduced inactive | RGS4 inh ctr2 196.0%
CN(C)c1ccc(C(C[N+](=O)[O-])c2c(N)n(C)c(=O)n(C)c2=O)c(F)c1C#N (configuration not stated)	RGS4 block 22.1, MrgX1 ag 31.2 | RGS4 block valid 62.0% | RGS4 uninduced inactive | RGS4 inh ctr2 inactive
Cc1cc(C)c2cc3c(N)c(C(=O)N4CCOCC4)sc3nc2c1	none
OCC1(Cc2ccccc2C(F)(F)F)CCN(Cc2ccccc2)CC1	none
CCc1cccc(NC(=O)CCc2c(C)nn(-c3ccc(N4CCCCC4)nn3)c2C)c1	none
O=C(c1ccccc1Sc1cccc2ccccc12)N1CCOCC1	none
OCCC1CN(Cc2cccn2-c2cccnc2)CCN1C1CCCCC1 (configuration not stated)	none
Cc1nnc(N/N=C/c2cc([N+](=O)[O-])c(N3CCC(C)CC3)cc2N2CCC(C)CC2)n1N	RGS4 block 4.93 | RGS4 block valid 9.5% | RGS4 uninduced 36.0% | RGS4 inh ctr2 inactive
O=C(c1ccc([N+](=O)[O-])cc1)N1CCSC1c1ccccc1 (configuration not stated)	none
O=C1c2ccccc2C(=O)C1c1ccc(O)cc1	none
COc1cc(C(C[N+](=O)[O-])c2c(C)cc3ccccn23)ccc1O (configuration not stated)	none
Cc1ccc(/C=C2/NC(=O)N(Cc3ccc(Br)cc3)C2=O)o1	none | RGS4 block valid inactive | RGS4 uninduced inactive | RGS4 inh ctr2 22%
O=S(=O)(Nc1ccc2c(c1)OCO2)c1cccs1	none
CN(C)c1ccc(N=Cc2ccco2)cc1	none (no result: RGS4 act, RGS4 block)
O=C(Nc1ccccc1)C1=C(c2ccccc2)S(=O)(=O)CCS1(=O)=O	RGS4 block 23.2 (no result: MrgX1 antagonist, MrgX1 allo act, MrgX1 ag) | RGS4 block valid 47.0% | RGS4 uninduced inactive | RGS4 inh ctr2 inactive
CCC1(C)Cc2sc3c(=O)[nH]c(=S)[nH]c3c2CO1 (configuration not stated)	none
Cc1ccc(NS(=O)(=O)c2ccc(NC(=O)CN(c3cc([N+](=O)[O-])ccc3C)S(C)(=O)=O)cc2)c(C)c1	RGS4 block 8.6 | RGS4 block valid 23% | RGS4 uninduced inactive | RGS4 inh ctr2 inactive
Cc1ccc(C(=O)COC(=O)CCC(=O)Nc2ccccc2Cl)cc1[N+](=O)[O-]	none
Cc1ccc2c(c1)c1c(n2CC(O)Cn2c(C)nc3ccccc32)/C(=N\O)CCC1 (configuration not stated)	RGS4 block 14.6 | RGS4 block valid 42.5% | RGS4 uninduced inactive | RGS4 inh ctr2 inactive
CCOC(=O)c1c(-c2ccc(C)cc2)csc1NC(=O)C1CC=CCC1C(=O)O (configuration not stated)	none
O=C(/C=C/c1ccc(O)c(O)c1)c1ccccc1O	MrgX1 allo act 14, RGS4 block 13 | RGS4 block valid 25% | RGS4 uninduced 48% | RGS4 inh ctr2 inactive
Oc1ccc(Br)cc1/C=N/n1c(C2CCCCC2)n[nH]c1=S	RGS4 block 5.7 | RGS4 block valid 5.0% | RGS4 uninduced inactive | RGS4 inh ctr2 inactive
COc1ccc(NC(=O)/C(Cl)=C(/Cl)S(=O)(=O)Cc2ccccc2)cn1	RGS4 block 18 (no result: MrgX1 antagonist, MrgX1 allo act, MrgX1 ag) | RGS4 block valid 69% | RGS4 uninduced 48% | RGS4 inh ctr2 15%
Cn1cc(/C=N/n2cnc3sc4c(c3c2=O)CCCC4)c2ccccc21	none
O=C(Oc1ccc(C(=S)N2CCOCC2)cc1)c1ccc([N+](=O)[O-])cc1[N+](=O)[O-]	none
O=C(COc1cccc(Br)c1)N/N=C/C(=O)c1ccccc1	RGS4 block 4.7 | RGS4 block valid 8.0% | RGS4 uninduced inactive | RGS4 inh ctr2 inactive
Oc1c(Br)cc(Br)cc1CNc1cnc2ccccc2c1	none
c1ccc2c(N3CCCCC3)nc(N3CCCC3)nc2c1	none
CC/C(=N/Nc1ccc(Cl)cc1)c1cnnc(SC)n1	none
COCCCNC(=S)N(CCO)Cc1cc2cc3c(cc2[nH]c1=O)OCO3	none | RGS4 block valid inactive | RGS4 uninduced inactive | RGS4 inh ctr2 inactive
CC(=O)Nc1ccc(NC(=O)c2ccc(CN3CCc4ccccc4C3)cc2)cc1	none
CCN(CC)S(=O)(=O)c1cc(Cl)ccc1OC	none
OCCOCCn1c(C(CO)Nc2nc(-c3cccc(Br)c3)cs2)nc2ccccc21 (configuration not stated)	none | RGS4 uninduced inactive | RGS4 inh ctr2 7.5%
Cc1cccc(OCC(=O)N/N=C\c2cn(C)c3ccccc23)c1	RGS4 block 7.3 | RGS4 block valid inactive | RGS4 uninduced inactive | RGS4 inh ctr2 inactive
NC[C@@H]1O[C@H](C23CC4CC(CC(C4)C2)C3)Cc2c1ccc(O)c2O	RGS4 block 10 | RGS4 block valid 10.0% | RGS4 uninduced inactive | RGS4 inh ctr2 inactive
O=C(CN(C(=O)CNS(=O)(=O)c1ccc(F)cc1)c1ccccc1F)NCc1ccco1	RGS4 block 4.92 | RGS4 block valid inactive | RGS4 uninduced inactive | RGS4 inh ctr2 inactive
CCOc1ccc(CCNC(=O)c2cnc(C)cn2)cc1OCC	none
NNc1nc(-c2ccccc2Cl)nc2ccccc12	none
CN(C)CC/C=C1/c2ccccc2CS(=O)(=O)c2ccccc21	none
Cc1ccc(NC(=O)C(C)Sc2nnc(C)n2CC2CCCO2)cc1 (configuration not stated)	RGS4 block 4.71 (no result: MrgX1 antagonist, MrgX1 allo act, MrgX1 ag) | RGS4 block valid 5.0% | RGS4 uninduced inactive | RGS4 inh ctr2 inactive
Nc1nc(Nc2ccccc2)nc(NCc2ccco2)c1[N+](=O)[O-]	none | RGS4 block valid inactive | RGS4 uninduced inactive | RGS4 inh ctr2 inactive

Bioassay records deposited in PubChem BioAssay by Johns Hopkins Ion Channel Center.
